SMILES strings stand for the structures.

The target of data set [1] is Inositol 1,4,5-trisphosphate-gated calcium channel ITPR1 (Rattus norvegicus) (UniProt P29994). As to the kind of experiment: Agonist activity at rat IP3R1 expressed in HEK cells assessed as increase in calcium release in cytosol by measuring fluorescence signal at 300 uM by Mag-Fluo4 dye based assay relative to control. The data set is classed as cell-based. An outline of the steps:
(§1)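 HEK-293 cells lacking all three IP3R subtypes (CRISPR), stably transfected with rat IP3R1 (S1 splice site absent), G418-selected monoclonal line. ER loaded with Mag-Fluo-4 AM (20 μM, 1 h, 22 °C), saponin-permeabilized, in Ca2+-free cytosol-like medium, pH 7.0, 220 nM free Ca2+. MgATP 1.5 mM loads stores, CPA 10 μM added, ligand 60 s later. Read-out is fluorescence at 485/520 nm, 20 °C. Release is % of (Ffull − Fempty). Hill fit; 5–11 experiments in duplicate.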

The target of data set [2] is T1, Inositol 1,4,5-trisphosphate-gated calcium channel ITPR1 (Rattus norvegicus, UniProt P29994). As to the kind of experiment: Agonist activity at rat IP3R1 expressed in HEK cells assessed as increase in calcium release in cytosol by measuring fluorescence signal by Mag-Fluo4 dye based assay. The data set is classed as cell-based.
T1 sequence (P29994 whole entry): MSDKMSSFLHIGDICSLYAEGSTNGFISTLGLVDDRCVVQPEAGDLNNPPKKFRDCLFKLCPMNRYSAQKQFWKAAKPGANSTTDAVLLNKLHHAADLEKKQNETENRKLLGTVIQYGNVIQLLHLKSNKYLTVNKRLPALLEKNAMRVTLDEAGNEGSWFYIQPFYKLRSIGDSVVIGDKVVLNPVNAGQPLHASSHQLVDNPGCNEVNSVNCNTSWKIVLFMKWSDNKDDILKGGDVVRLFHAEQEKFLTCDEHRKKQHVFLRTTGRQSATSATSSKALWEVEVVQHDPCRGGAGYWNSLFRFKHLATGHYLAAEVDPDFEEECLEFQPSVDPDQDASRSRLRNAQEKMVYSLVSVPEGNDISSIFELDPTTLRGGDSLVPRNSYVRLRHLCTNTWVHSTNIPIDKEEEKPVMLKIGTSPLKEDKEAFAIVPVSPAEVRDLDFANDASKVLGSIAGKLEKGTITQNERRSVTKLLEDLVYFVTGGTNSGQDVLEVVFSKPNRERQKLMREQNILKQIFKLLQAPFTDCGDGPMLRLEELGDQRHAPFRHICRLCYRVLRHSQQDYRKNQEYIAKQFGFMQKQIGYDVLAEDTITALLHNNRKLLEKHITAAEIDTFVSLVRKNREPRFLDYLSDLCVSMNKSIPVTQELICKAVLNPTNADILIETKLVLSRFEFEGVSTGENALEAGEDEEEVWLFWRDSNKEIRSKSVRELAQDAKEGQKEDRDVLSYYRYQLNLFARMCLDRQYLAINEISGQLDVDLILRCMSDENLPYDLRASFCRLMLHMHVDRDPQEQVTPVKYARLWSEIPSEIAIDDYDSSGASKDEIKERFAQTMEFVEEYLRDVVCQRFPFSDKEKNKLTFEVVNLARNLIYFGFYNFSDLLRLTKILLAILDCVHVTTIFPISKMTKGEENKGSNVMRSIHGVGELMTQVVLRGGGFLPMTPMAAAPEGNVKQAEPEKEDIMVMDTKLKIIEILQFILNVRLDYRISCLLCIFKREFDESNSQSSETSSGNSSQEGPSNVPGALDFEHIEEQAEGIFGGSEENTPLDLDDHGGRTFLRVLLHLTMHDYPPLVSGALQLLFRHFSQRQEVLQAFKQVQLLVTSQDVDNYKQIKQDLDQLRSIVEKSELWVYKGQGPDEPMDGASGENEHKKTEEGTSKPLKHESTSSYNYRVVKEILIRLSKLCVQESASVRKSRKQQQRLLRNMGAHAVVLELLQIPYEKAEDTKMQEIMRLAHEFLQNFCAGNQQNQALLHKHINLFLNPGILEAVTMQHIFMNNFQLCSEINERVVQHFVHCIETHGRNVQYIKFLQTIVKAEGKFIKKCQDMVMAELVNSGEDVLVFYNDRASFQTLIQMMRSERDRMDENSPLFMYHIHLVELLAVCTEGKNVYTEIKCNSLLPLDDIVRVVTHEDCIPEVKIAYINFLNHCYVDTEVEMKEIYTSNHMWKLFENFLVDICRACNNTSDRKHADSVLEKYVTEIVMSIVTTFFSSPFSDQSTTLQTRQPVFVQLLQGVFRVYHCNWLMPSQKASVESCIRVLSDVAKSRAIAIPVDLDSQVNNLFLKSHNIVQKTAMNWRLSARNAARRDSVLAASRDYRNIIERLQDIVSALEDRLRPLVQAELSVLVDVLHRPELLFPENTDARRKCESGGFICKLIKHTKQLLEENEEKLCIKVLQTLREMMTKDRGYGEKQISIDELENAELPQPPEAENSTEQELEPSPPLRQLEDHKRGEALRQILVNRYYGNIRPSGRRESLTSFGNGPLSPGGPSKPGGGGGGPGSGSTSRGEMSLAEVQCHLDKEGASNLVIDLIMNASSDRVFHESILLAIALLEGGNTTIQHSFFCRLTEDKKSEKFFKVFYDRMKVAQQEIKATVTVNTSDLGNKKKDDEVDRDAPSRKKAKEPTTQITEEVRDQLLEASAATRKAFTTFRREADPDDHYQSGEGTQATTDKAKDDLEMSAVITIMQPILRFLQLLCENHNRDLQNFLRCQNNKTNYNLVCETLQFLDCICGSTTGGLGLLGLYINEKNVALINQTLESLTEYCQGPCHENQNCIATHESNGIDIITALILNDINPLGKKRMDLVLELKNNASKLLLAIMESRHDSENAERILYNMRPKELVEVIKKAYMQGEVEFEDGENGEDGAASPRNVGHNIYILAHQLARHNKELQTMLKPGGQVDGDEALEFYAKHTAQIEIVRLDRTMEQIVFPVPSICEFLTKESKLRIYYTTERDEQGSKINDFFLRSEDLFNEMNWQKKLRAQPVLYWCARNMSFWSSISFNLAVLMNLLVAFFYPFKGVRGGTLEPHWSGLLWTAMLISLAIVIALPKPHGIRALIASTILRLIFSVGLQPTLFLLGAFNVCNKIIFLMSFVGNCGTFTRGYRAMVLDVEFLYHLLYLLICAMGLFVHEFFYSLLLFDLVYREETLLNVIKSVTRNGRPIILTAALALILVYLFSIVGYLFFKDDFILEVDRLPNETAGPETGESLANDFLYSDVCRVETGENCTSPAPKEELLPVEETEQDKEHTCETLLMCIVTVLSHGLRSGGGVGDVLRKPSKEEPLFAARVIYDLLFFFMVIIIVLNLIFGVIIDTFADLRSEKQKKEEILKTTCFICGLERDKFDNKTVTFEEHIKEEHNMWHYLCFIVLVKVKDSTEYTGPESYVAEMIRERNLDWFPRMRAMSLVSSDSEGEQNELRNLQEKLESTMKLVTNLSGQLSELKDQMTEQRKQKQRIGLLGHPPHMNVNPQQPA
Data set [3] concerns the target Inositol 1,4,5-trisphosphate-gated calcium channel ITPR1 (Rattus norvegicus) (UniProt P29994). As to the kind of experiment: Agonist activity at rat IP3R1 expressed in HEK cells assessed as increase in calcium release in cytosol by measuring fluorescence signal by Mag-Fluo4 dye based assay relative to control. Type of data set: cell-based. The gist of the method: as §1

In data set [4] the target is T1, Inositol 1,4,5-trisphosphate-gated calcium channel ITPR1. As to the kind of experiment: Displacement of [3H]-IP3 from IP3R1 in Wistar rat cerebellar membrane measured after 5 mins by liquid scintillation counting method. Type of data set: cell membranes, Cerebellum.
Data set [5] is described as follows: Stability of compound in D2O at pH 7 under room temperature measured after 2 months by H-NMR spectroscopy. Type of data set: physicochemical. The note with it: buffer, pH 7, 1461 h. An outline of the steps: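 Triethylammonium salt left in D2O at pH 7, room temperature; degradation followed over time.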
Data set [6] deals with Inositol 1,4,5-trisphosphate-gated calcium channel ITPR1 (Rattus norvegicus) (UniProt P29994). The data set can be described thus: Ratio of EC50 for agonist activity at rat IP3R1 expressed in HEK cells assessed as increase in calcium release in cytosol by measuring fluorescence signal by Mag-Fluo4 dye based assay to Kd for binding affinity to IP3R1 in Wistar rat cerebellar membrane. The data set is classed as cell-based. The gist of the method: (§2)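 Ratio of EC50 from Mag-Fluo-4 Ca2+ release in permeabilized rat IP3R1-HEK cells to Kd from [3H]-IP3 competition with rat cerebellar membranes. Calculated from the difference of log values (pEC50 − pKd); given as mean with 95% CI.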

Data set [7] in a line: Stability of compound assessed as acidic hydrolysis at pH 1 measured after 1 day by H-NMR spectroscopy. The data set is classed as physicochemical. Conditions: buffer, pH 1, 24 h. The gist of the method: (§3)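 Hydrolysis followed after 1 day at pH 1 or at pH 14.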
Data set [8] is described as follows: Stability of compound assessed as basic hydrolysis at pH 14 measured after 1 day by H-NMR spectroscopy. Type of data set: physicochemical. Conditions: buffer, pH 14, 24 h. An outline of the steps:
as §3

A short description of data set [9]: Stability of compound assessed as basic hydrolysis at pH 10 measured after 1 week by H-NMR spectroscopy. The data set is classed as physicochemical. Conditions: buffer, pH 10, 168 h. An outline of the steps: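 Kept at pH 10 for one week and checked for degradation.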
In data set [10] the target is T1, Inositol 1,4,5-trisphosphate-gated calcium channel ITPR1. The data set can be described thus: Partial agonist activity at rat IP3R1 expressed in HEK cells assessed as increase in calcium release in cytosol by measuring fluorescence signal by Mag-Fluo4 dye based assay. Type of data set: cell-based. An outline of the steps:
as §1

In data set [11] the target is Inositol 1,4,5-trisphosphate-gated calcium channel ITPR1 (Rattus norvegicus) (UniProt P29994). As to the kind of experiment: Partial agonist activity at rat IP3R1 expressed in HEK cells assessed as increase in calcium release in cytosol by measuring fluorescence signal by Mag-Fluo4 dye based assay relative to inositol-1,4,5-triphosphate. Type of data set: cell-based. The gist of the method:
as §1

Data set [12] has the same target. The data set can be described thus: Ratio of EC50 for partial agonist activity at rat IP3R1 expressed in HEK cells assessed as increase in calcium release in cytosol by measuring fluorescence signal by Mag-Fluo4 dye based assay to Kd for binding affinity to IP3R1 in Wistar rat cerebellar membrane. The data set is classed as cell-based. The gist of the method: as §2

Data set [13] shares this target. As to the kind of experiment: Ratio of EC39 for partial agonist activity at rat IP3R1 expressed in HEK cells assessed as increase in calcium release in cytosol by measuring fluorescence signal by Mag-Fluo4 dye based assay to Kd for binding affinity to IP3R1 in Wistar rat cerebellar membrane. The data set is classed as cell-based.
Data set [14] is described as follows: Drug degradation at 4 degree C measured after 3 weeks by 31P-NMR analysis. Type of data set: physicochemical. The note with it: read-out: Drug degradation.
Data set [15] in a line: Drug metabolism assessed as catalytic hydrogenolysis by measuring beta-D-glucopyranosyl 1,3,4-trisphosphate triethylammonium formation by 31P-NMR analysis.

In the case of `CO[C@H]1O[C@H](COP(=O)(O)O)[C@@H](OP(=O)(O)O)[C@H](O)[C@H]1OP(=O)(O)O`, the Activity in data set [1] stood at 5.9%.
As to `CCN(CC)CC.CCN(CC)CC.CCN(CC)CC.O=P(O)(O)O[C@H]1O[C@H](CO)[C@@H](OP(=O)(O)O)[C@H](OP(=O)(O)O)[C@H]1O`, in data set [2], the EC50 is 2960 nM. The Activity in data set [3] stood at 78.8%. In addition, in data set [4], the Kd was 129 nM. Further, the Stability result was “Stable” in [5], “Unstable” in data set [7], “Unstable” in [8] and “Stable” in [9]. The Ratio in data set [6] amounted to 23.
With `Nc1ncnc2c1ncn2[C@@H]1O[C@H](CO)[C@@H](O[C@H]2O[C@H](CO)[C@@H](OP(=O)(O)O)[C@H](OP(=O)(O)O)[C@H]2O)[C@H]1OP(=O)(O)O` [ADENOPHOSTIN A], the EC50 in [2] was determined as 24 nM. Further, in data set [4], the Kd is 1.4 nM. Further, the Ratio in data set [6] stood at 17.
Take `CO[C@@H]1O[C@@H](COP(=O)(O)O)[C@H](O)[C@@H](OP(=O)(O)O)[C@@H]1OP(=O)(O)O`: the EC50 in [10] was 87700 nM. The Activity in data set [11] stood at 56.2%. For the same compound, in data set [4], the Kd amounted to 1230 nM. Moreover, the Ratio worked out at 71 in data set [12] and 132 in data set [13].
In the case of `CO[C@H]1O[C@H](COP(=O)(O)O)[C@@H](O)[C@H](OP(=O)(O)O)[C@H]1OP(=O)(O)O`, in [1], the Activity is 4.3%.
As to `O=P(OCc1ccccc1)(OCc1ccccc1)O[C@@H]1O[C@H](COCc2ccccc2)[C@@H](OP(=O)(OCc2ccccc2)OCc2ccccc2)[C@H](OP(=O)(OCc2ccccc2)OCc2ccccc2)[C@H]1OCc1ccccc1`, in data set [14], the degraded at 504 h was 30%. Moreover, in data set [15], the Drug metabolism result is given as “Metabolite detected”.
As for `CO[C@@H]1O[C@@H](COP(=O)(O)O)[C@H](OP(=O)(O)O)[C@@H](O)[C@@H]1OP(=O)(O)O`, the EC50 in data set [10] was found to be 104000 nM. The Activity in [11] came to 53.1%. For the same compound, the Kd in data set [4] was found to be 549 nM. In addition, the Ratio in [12] is 191; in [13], 462.
Consider `CCN(CC)CC.CCN(CC)CC.CCN(CC)CC.O=P(O)(O)O[C@@H]1O[C@H](CO)[C@@H](OP(=O)(O)O)[C@H](OP(=O)(O)O)[C@H]1O`, for which the EC50 in data set [2] amounted to 80 nM. Further, in data set [3], the Activity was 75.2%. In data set [4], the Kd amounted to 11.2 nM. Further, the Stability entry in data set [5] is reported as “Stable”; in data set [7], “Unstable”; in [8], “Unstable”; in data set [9], “Stable”. Moreover, the Ratio in [6] stood at 7.
